Data reported in ChEMBL document CHEMBL2086345, “Metabotropic glutamate receptor 5 negative allosteric modulators as novel tools for in vivo investigation” (ACS Med Chem Lett, 2012).
Each block holds one compound with its values, some of them ahead of it. The source made the active and inactive calls. No cut-off for these calls is given here.

Legend:
[1] = target: T1, Metabotropic glutamate receptor 5 (Rattus norvegicus, UniProt P31424); test: Displacement of [3H]MPEP from mGluR5 in Sprague-Dawley rat brain membrane after 60 mins by liquid scintillation counting; format: cell membranes
T1 sequence (P31424 whole entry): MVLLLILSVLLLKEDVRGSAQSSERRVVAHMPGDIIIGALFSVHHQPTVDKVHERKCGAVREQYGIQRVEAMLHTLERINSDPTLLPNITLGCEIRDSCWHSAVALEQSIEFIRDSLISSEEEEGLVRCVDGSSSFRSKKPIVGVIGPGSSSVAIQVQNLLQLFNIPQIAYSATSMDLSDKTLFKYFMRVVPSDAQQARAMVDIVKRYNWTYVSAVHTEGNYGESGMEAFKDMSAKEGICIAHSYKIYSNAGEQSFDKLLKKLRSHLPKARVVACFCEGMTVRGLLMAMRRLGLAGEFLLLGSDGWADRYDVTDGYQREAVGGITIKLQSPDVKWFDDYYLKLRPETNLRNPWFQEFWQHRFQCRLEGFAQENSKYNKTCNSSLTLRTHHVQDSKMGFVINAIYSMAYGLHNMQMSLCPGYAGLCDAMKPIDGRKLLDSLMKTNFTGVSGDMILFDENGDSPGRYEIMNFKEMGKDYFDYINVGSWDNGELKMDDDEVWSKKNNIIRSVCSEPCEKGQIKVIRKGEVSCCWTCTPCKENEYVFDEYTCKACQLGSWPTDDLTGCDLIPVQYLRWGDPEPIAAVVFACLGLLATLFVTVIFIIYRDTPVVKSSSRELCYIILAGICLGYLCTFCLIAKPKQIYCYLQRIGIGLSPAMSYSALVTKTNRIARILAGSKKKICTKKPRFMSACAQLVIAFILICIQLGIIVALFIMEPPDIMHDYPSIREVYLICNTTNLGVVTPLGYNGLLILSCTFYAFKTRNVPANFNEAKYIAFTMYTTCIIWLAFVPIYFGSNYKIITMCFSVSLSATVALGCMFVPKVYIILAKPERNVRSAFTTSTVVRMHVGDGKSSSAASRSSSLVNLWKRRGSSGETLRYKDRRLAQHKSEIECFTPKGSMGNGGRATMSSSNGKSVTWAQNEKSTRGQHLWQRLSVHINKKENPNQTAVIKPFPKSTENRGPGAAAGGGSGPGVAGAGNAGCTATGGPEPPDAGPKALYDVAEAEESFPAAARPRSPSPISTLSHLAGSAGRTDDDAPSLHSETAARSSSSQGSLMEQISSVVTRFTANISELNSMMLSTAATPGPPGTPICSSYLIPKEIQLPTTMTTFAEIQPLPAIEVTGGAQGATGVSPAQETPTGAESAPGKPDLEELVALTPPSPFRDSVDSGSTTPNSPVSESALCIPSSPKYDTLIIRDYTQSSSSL

[2] = target: T1, Metabotropic glutamate receptor 5; test: Inverse agonist activity at rat mGluR5 expressed in HEK293A cells coexpressing Gqalpha assessed as inhibition of basal D-myo-inositol 1 production by ELISA
Mus musculus [3] = test: Anxiolytic activity in Swiss Webster mouse assessed as increase in locomotor activity at 3 mg/kg, ip administered as single dose 15 mins prior to testing by open-field test; format: functional, organism-based; design: dose 3 mg/kg
Method in brief: (§1)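 Open-field test in mice. Drugs were suspended in 2% ethanol/10% Tween 80/water (MTEP in saline) and given ip 15 min before testing. Locomotor activity and time in the center region were recorded. n = 10–12 per dose, means ± SEM. Each dose was compared with its within-group vehicle cohort by one-way ANOVA with Bonferroni post hoc test.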

[4] = target: Metabotropic glutamate receptor 5 (Rattus norvegicus) (UniProt P31424); test: Inverse agonist activity at rat mGluR5 expressed in HEK293A cells coexpressing Gqalpha assessed as inhibition of quisqualic-induced D-myo-inositol 1 production by ELISA; format: functional, cell-based; details: HEK293-A
Sequence of Metabotropic glutamate receptor 5 (Rattus norvegicus) (P31424 21-1203 limits assumed): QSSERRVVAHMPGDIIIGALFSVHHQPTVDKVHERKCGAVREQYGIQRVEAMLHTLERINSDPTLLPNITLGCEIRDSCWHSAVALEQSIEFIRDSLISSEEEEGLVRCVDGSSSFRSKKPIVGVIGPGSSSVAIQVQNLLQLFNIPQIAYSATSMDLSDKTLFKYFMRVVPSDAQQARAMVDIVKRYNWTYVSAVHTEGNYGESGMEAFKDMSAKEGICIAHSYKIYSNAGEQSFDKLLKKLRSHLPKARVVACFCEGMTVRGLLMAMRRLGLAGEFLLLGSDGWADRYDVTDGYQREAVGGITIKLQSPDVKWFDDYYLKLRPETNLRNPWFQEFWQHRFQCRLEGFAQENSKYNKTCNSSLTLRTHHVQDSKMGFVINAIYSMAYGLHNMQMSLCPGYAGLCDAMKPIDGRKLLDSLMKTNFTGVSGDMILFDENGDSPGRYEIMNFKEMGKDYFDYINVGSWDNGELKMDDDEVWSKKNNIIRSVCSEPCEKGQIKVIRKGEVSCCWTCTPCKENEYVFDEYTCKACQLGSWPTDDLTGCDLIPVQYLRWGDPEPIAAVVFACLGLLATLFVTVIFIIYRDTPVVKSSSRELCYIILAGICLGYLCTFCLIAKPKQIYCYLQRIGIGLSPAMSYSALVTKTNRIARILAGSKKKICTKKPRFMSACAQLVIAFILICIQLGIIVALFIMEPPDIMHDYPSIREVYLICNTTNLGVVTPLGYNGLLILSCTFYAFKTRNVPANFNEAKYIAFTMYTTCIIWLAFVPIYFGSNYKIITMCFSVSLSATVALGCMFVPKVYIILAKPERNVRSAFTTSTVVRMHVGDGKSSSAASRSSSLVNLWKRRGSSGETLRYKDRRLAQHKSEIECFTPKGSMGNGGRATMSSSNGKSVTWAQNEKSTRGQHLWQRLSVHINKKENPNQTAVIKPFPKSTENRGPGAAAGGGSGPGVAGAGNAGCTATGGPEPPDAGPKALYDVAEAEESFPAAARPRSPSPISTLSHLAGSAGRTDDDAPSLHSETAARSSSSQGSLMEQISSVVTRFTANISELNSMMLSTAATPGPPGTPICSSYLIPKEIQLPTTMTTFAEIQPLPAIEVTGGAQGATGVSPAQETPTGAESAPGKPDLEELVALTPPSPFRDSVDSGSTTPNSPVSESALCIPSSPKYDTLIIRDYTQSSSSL
Method in brief: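 IP₃ production was gauged indirectly by IP-One ELISA for IP₁ accumulation. Dose–response curves were run without agonist and in the presence of 1 μM quisqualic acid.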

Mus musculus [5] = test: Anxiolytic activity in ip dosed Swiss Webster mouse assessed as increase in locomotor activity administered as single dose 15 mins prior to testing by open-field test; format: functional, organism-based; method in brief: as §1
Mus musculus [6] = test: Anxiolytic activity in ip dosed Swiss Webster mouse assessed as increase in time spent in the centre region administered as single dose 15 mins prior to testing by open-field test; format: functional, organism-based; method in brief: as §1
Mus musculus [7] = test: Anxiolytic activity in Swiss Webster mouse assessed as increase in number of compartment transitions at 3 mg/kg, ip administered as single dose 15 mins prior to testing by light-dark box test; format: functional, organism-based; design: dose 3 mg/kg
Method in brief: (§2)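 Light–dark box test in mice. Drugs were given ip 15 min pretest in a 2% ethanol, 10% Tween 80 and water suspension (MTEP in saline). Read-outs were the proportion of time in the light compartment and the number of light–dark transitions. n = 10–12 per dose, means ± SEM. One-way ANOVA with Bonferroni test against the within-group vehicle cohort.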

Mus musculus [8] = test: Anxiolytic activity in ip dosed Swiss Webster mouse assessed as increase in time spent in light compartment administered as single dose 15 mins prior to testing by light-dark box test; format: functional, organism-based; method in brief: as §2
Mus musculus [9] = test: Anxiolytic activity in Swiss Webster mouse assessed as increase in time spent in the centre region at 0.1 to 0.3 mg/kg, ip administered as single dose 15 mins prior to testing by open-field test; format: functional, organism-based; method in brief: as §1
Mus musculus [10] = test: Anxiolytic activity in Swiss Webster mouse assessed as increase in time spent in light compartment at 0.1 to 0.3 mg/kg, ip administered as single dose 15 mins prior to testing by light-dark box test; format: functional, organism-based; method in brief: as §2
[11] = target: Metabotropic glutamate receptor 5 (Rattus norvegicus) (UniProt P31424); test: Ratio of MPEP Ki to compound Ki for mGluR5 in Sprague-Dawley rat brain membrane; format: cell membranes
Mus musculus [12] = test: Anxiolytic activity in ip dosed Swiss Webster mouse assessed as increase in number of compartment transitions administered as single dose 15 mins prior to testing by light-dark box test; format: functional, organism-based; method in brief: as §2
Mus musculus [13] = test: Anxiolytic activity in Swiss Webster mouse assessed as increase in time spent in light compartment at 3 mg/kg, ip administered as single dose 15 mins prior to testing by light-dark box test; format: functional, organism-based; design: dose 3 mg/kg; method in brief: as §2
Mus musculus [14] = test: Anxiolytic activity in Swiss Webster mouse assessed as increase in time spent in the centre region at 3 mg/kg, ip administered as single dose 15 mins prior to testing by open-field test; format: functional, organism-based; design: dose 3 mg/kg; method in brief: as §1
Mus musculus [15] = test: Anxiolytic activity in Swiss Webster mouse assessed as increase in locomotor activity at 0.1 to 0.3 mg/kg, ip administered as single dose 15 mins prior to testing by open-field test; format: functional, organism-based; method in brief: as §1
Mus musculus [16] = test: Anxiolytic activity in Swiss Webster mouse assessed as increase in number of compartment transitions at 0.1 to 0.3 mg/kg, ip administered as single dose 15 mins prior to testing by light-dark box test; format: functional, organism-based; method in brief: as §2
Mus musculus [17] = test: Anxiolytic activity in Swiss Webster mouse assessed as increase in time spent in light compartment at 0.3 mg/kg, ip administered as single dose 15 mins prior to testing by light-dark box test; format: functional, organism-based; design: dose 0.3 mg/kg; method in brief: as §2
Mus musculus [18] = test: Anxiolytic activity in Swiss Webster mouse assessed as increase in number of compartment transitions at 0.3 mg/kg, ip administered as single dose 15 mins prior to testing by light-dark box test; format: functional, organism-based; design: dose 0.3 mg/kg; method in brief: as §2
Mus musculus [19] = test: Anxiolytic activity in Swiss Webster mouse assessed as increase in time spent in the centre region at 0.3 mg/kg, ip administered as single dose 15 mins prior to testing by open-field test; format: functional, organism-based; design: dose 0.3 mg/kg; method in brief: as §1
Mus musculus [20] = test: Anxiolytic activity in Swiss Webster mouse assessed as increase in locomotor activity at 0.3 mg/kg, ip administered as single dose 15 mins prior to testing by open-field test; format: functional, organism-based; design: dose 0.3 mg/kg; method in brief: as §1
Mus musculus [21] = test: Anxiolytic activity in Swiss Webster mouse assessed as increase in number of compartment transitions at 30 mg/kg, ip administered as single dose 15 mins prior to testing by light-dark box test; format: functional, organism-based; design: dose 30 mg/kg; method in brief: as §2
Mus musculus [22] = test: Anxiolytic activity in Swiss Webster mouse assessed as increase in number of compartment transitions at 3 to 30 mg/kg, ip administered as single dose 15 mins prior to testing by light-dark box test; format: functional, organism-based; method in brief: as §2
Mus musculus [23] = test: Anxiolytic activity in Swiss Webster mouse assessed as increase in locomotor activity at 3 to 30 mg/kg, ip administered as single dose 15 mins prior to testing by open-field test; format: functional, organism-based; method in brief: as §1
Mus musculus [24] = test: Anxiolytic activity in Swiss Webster mouse assessed as increase in time spent in light compartment at 3 to 30 mg/kg, ip administered as single dose 15 mins prior to testing by light-dark box test; format: functional, organism-based; method in brief: as §2
Mus musculus [25] = test: Anxiolytic activity in Swiss Webster mouse assessed as increase in time spent in the centre region at 3 to 30 mg/kg, ip administered as single dose 15 mins prior to testing by open-field test; format: functional, organism-based; method in brief: as §1
Mus musculus [26] = test: Anxiolytic activity in Swiss Webster mouse assessed as increase in time spent in light compartment at 30 mg/kg, ip administered as single dose 15 mins prior to testing by light-dark box test; format: functional, organism-based; design: dose 30 mg/kg; method in brief: as §2
Mus musculus [27] = test: Anxiolytic activity in Swiss Webster mouse assessed as increase in locomotor activity at 30 mg/kg, ip administered as single dose 15 mins prior to testing by open-field test; format: functional, organism-based; design: dose 30 mg/kg; method in brief: as §1
Mus musculus [28] = test: Anxiolytic activity in Swiss Webster mouse assessed as increase in time spent in the centre region at 30 mg/kg, ip administered as single dose 15 mins prior to testing by open-field test; format: functional, organism-based; design: dose 30 mg/kg; method in brief: as §1
Mus musculus [29] = test: Anxiolytic activity in Swiss Webster mouse assessed as increase in locomotor activity at 10 mg/kg, ip administered as single dose 15 mins prior to testing by open-field test; format: functional, organism-based; design: dose 10 mg/kg; method in brief: as §1
Mus musculus [30] = test: Anxiolytic activity in Swiss Webster mouse assessed as increase in number of compartment transitions at 10 mg/kg, ip administered as single dose 15 mins prior to testing by light-dark box test; format: functional, organism-based; design: dose 10 mg/kg; method in brief: as §2
Mus musculus [31] = test: Anxiolytic activity in Swiss Webster mouse assessed as increase in time spent in the centre region at 10 mg/kg, ip administered as single dose 15 mins prior to testing by open-field test; format: functional, organism-based; design: dose 10 mg/kg; method in brief: as §1
Mus musculus [32] = test: Anxiolytic activity in Swiss Webster mouse assessed as increase in time spent in light compartment at 10 mg/kg, ip administered as single dose 15 mins prior to testing by light-dark box test; format: functional, organism-based; design: dose 10 mg/kg; method in brief: as §2

Structure (SMILES): N#Cc1cccc(C#Cc2cccc(C#N)n2)c1
- Ki [1]: 8.2 nM
- IC50 [2]: 20 nM

Structure (SMILES): N#Cc1cc(F)cc(C#Cc2cccc(CO)n2)c1
- Ki [1]: 7.5 nM
- IC50 [2]: 50 nM

Structure (SMILES): N#Cc1cccc(C#Cc2cccc(F)n2)c1
- Ki [1]: 150 nM
- IC50 [2]: 210 nM

Structure (SMILES): N#Cc1cncc(C#Cc2cccc(C#N)n2)c1
- Ki [1]: 52 nM
- IC50 [2]: 500 nM

Structure (SMILES): COc1cccc(C#Cc2cncc(C#N)c2)n1
- Ki [1]: 55 nM
- IC50 [2]: 200 nM

Structure (SMILES): COc1cccc(C#Cc2cc(F)cc(C#N)c2)n1
- Ki [1]: 40 nM
- IC50 [2]: 400 nM

Structure (SMILES): COc1cccc(C#Cc2cccc(C#N)c2)n1
- Ki [1]: 200 nM
- IC50 [2]: 300 nM

Structure (SMILES): N#Cc1cccc(C#Cc2cccc(CO)n2)c1
- Ki [1]: 37 nM
- IC50 [2]: 30 nM

Structure (SMILES): CC(=O)c1cccc(C#Cc2cccc(C#N)c2)n1
- Ki [1]: 114 nM
- IC50 [2]: 300 nM

Structure (SMILES): CCCCc1cccc(C#Cc2cccc(C#N)c2)n1
- Ki [1]: 45 nM
- IC50 [2]: 700 nM

Structure (SMILES): CC(=O)c1cccc(C#Cc2cc(F)cc(C#N)c2)n1
- Ki [1]: 64 nM
- IC50 [2]: 240 nM

Structure (SMILES): Cc1cccc(C#Cc2cc(F)cc(C#N)c2)n1
- Activity (Mus musculus [3]): Active
- inhibition [4]: Dose-dependent effect
- Ki [1]: 0.67 nM
- Activity (Mus musculus [5]): Dose-dependent effect
- Activity (Mus musculus [6]): Dose-dependent effect
- Activity (Mus musculus [7]): inactive
- Activity (Mus musculus [17]): Active
- Activity (Mus musculus [18]): Active
- Activity (Mus musculus [8]): Dose-dependent effect
- Activity (Mus musculus [19]): Active
- IC50 [2]: 2.4 nM
- Ratio Ki [11]: 24
- Activity (Mus musculus [12]): Dose-dependent effect
- Activity (Mus musculus [13]): inactive
- Activity (Mus musculus [14]): inactive
- Activity (Mus musculus [20]): Active

Structure (SMILES): Cc1cccc(C#Cc2ccccc2)n1
- Activity (Mus musculus [21]): inactive
- Activity (Mus musculus [22]): Active
- Activity (Mus musculus [23]): Active
- inhibition [4]: Dose-dependent effect
- Activity (Mus musculus [5]): Dose-dependent effect
- Activity (Mus musculus [6]): Dose-dependent effect
- Activity (Mus musculus [24]): Active
- Activity (Mus musculus [25]): Active
- Activity (Mus musculus [8]): Dose-dependent effect
- Activity (Mus musculus [26]): inactive
- Activity (Mus musculus [27]): Active
- Activity (Mus musculus [12]): Dose-dependent effect
- Activity (Mus musculus [28]): inactive

Structure (SMILES): Cc1nc(C#Cc2cccnc2)cs1
- Activity (Mus musculus [29]): Active
- inhibition [4]: Dose-dependent effect
- Activity (Mus musculus [5]): Dose-dependent effect
- Activity (Mus musculus [30]): Active
- Activity (Mus musculus [6]): Dose-dependent effect
- Activity (Mus musculus [31]): Active
- Activity (Mus musculus [8]): Dose-dependent effect
- Activity (Mus musculus [32]): Active
- Activity (Mus musculus [12]): Dose-dependent effect

Structure (SMILES): Cc1cccc(C#Cc2cccc(C#N)c2)n1
- Ki [1]: 1.04 nM
- IC50 [2]: 13 nM

More lines, main results first:

- Ki [1]: > 10000 nM
Structure (SMILES): N#Cc1cccc(C#Cc2cc(F)cc(C(N)=O)c2)n1

- Ki [1]: > 10000 nM
Structure (SMILES): N#Cc1cccc(C#Cc2cccc(C(N)=O)c2)n1

- Ki [1]: > 10000 nM
Structure (SMILES): N#Cc1cncc(C#Cc2cccc(CO)n2)c1

- inhibition [4]: Dose-dependent effect
- Ki [1]: 2.7 nM
- IC50 [2]: 9 nM
- Ratio Ki [11]: 6
Structure (SMILES): N#Cc1cc(F)cc(C#Cc2cccc(C#N)n2)c1
- Activity (Mus musculus [3]): inactive
- Activity (Mus musculus [5]): Dose-dependent effect
- Activity (Mus musculus [6]): Dose-dependent effect
- Activity (Mus musculus [7]): inactive
- Activity (Mus musculus [8]): Dose-dependent effect
- Activity (Mus musculus [9]): Active
- Activity (Mus musculus [10]): Active
- Activity (Mus musculus [12]): Dose-dependent effect
- Activity (Mus musculus [13]): inactive
- Activity (Mus musculus [14]): inactive
- Activity (Mus musculus [15]): Active
- Activity (Mus musculus [16]): Active

- Ki [1]: 3.4 nM
- IC50 [2]: 80 nM
Structure (SMILES): CCc1cccc(C#Cc2cccc(C#N)c2)n1

- Ki [1]: 41 nM
- IC50 [2]: 80 nM
Structure (SMILES): N#Cc1cc(F)cc(C#Cc2cccc(F)n2)c1

- Ki [1]: 1.29 nM
- IC50 [2]: 3.4 nM
Structure (SMILES): COc1cc(C#N)cc(C#Cc2cccc(C)n2)c1
